Common to all, as to format: functional
For experiment [1], the system named is Staphylococcus epidermidis. In words: Minimum inhibition concentration in vitro determined against Staphylococcus epidermidis 3519. Put shortly:
(§1)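 Agar dilution on brain-heart infusion (BHI) agar with twofold dilutions from a 2000 µg/mL stock, giving final test concentrations of 200-0.005 µg/mL. Organisms were grown overnight in BHI broth at 36 °C, and about 10⁴ organisms were inoculated per plate. Plates were incubated 18 h at 36 °C. MIC was the lowest concentration with no visible growth.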

Experiment [2] relates to Staphylococcus aureus. In words: Minimum inhibition concentration in vitro determined against Staphylococcus aureus CMX 686B. In a few lines:
as §1

For a further experiment, the system named is Acinetobacter. In words: Minimum inhibition concentration in vitro determined against Acinetobacter sp CMX669. In a few lines:
as §1

Experiment [3] relates to Pseudomonas aeruginosa. Put plainly: Minimum inhibition concentration in vitro determined against Pseudomona aeruginosa 5007. Put shortly: as §1
The next experiment concerns Enterococcus faecium. In words: Minimum inhibition concentration in vitro determined against Streptococcus faecium ATCC 8043. Put shortly: as §1
The next experiment concerns Klebsiella aerogenes. Put plainly: Minimum inhibition concentration in vitro determined against Enterobacteri aerogenes ATCC 13048. In a few lines:
as §1

Another experiment has as its system Klebsiella pneumoniae. Put plainly: Minimum inhibition concentration in vitro determined against Klebsiella pneumoniae 8045. Put shortly:
as §1

Experiment [4] has as its system Pseudomonas aeruginosa. Put plainly: Minimum inhibition concentration in vitro determined against Pseudomona aeruginosa K799/WT. Put shortly: as §1
For a further experiment, the system named is Streptococcus pyogenes. Put plainly: Minimum inhibition concentration in vitro determined against Streptococcus pyogenes 930. In a few lines:
as §1

Experiment [5] concerns Escherichia coli. Put plainly: Minimum inhibition concentration in vitro determined against Escherichia coli juhl. The following applies: Escherichia coli; read-out: MIC. In a few lines:
as §1

The subject of experiment [6] is Staphylococcus aureus. Put plainly: Minimum inhibition concentration in vitro determined against Staphylococcus aureus ATCC 6538P. Put shortly: as §1
Experiment [7] relates to Mus musculus. Put plainly: In vivo inhibitory activity against Escherichia coli Juhl after peroral administration in mice. Conditions: po. Put shortly:
(§2)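 Female CF-1 mice (~20 g) were infected ip with 0.5 mL of an 18-h BHI culture of E. coli Juhl in 5% hog gastric mucin at 100× LD50. The LD50 had been set beforehand by 10-fold dilutions and Reed-Muench. Compound in water or dilute NaOH was given sc or po, split equally at 1 and 5 h post-infection. Groups of 10 mice got ≥3 doses, with 10 untreated controls. ED50 was calculated from day-6 cumulative mortality by trimmed Logit.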

The test system of experiment [8] is Mus musculus. In words: In vivio inhibitory activity against Escherichia coli Juhl after subcutaneous administration in mice. The following applies: sc. Put shortly: as §2
The subject of experiment [9] is Escherichia coli. Put plainly: Compound was evaluated for inhibitory activity against Escherichia coli Juhl (in vivo). The following applies: in the assay text read “in vitro” for “in vivo”.

SMILES strings stand for the structures. ≈ marks a conversion by molar mass, not a printed value.

As for `O=C(O)c1cn(-c2ccc(F)cc2)c2cc(N3CCCC3)c(F)cc2c1=O`, the minimal inhibitory concentration (MIC) in [1] worked out at 0.2 µg/mL (≈ 0.54 µM); against Staphylococcus aureus [2], 0.1 µg/mL (≈ 0.27 µM); against Acinetobacter, 0.78 µg/mL (≈ 2.11 µM); in the experiment with Pseudomonas aeruginosa [3] it was 1.56 µg/mL (≈ 4.21 µM); in the experiment with Enterococcus faecium it was 0.78 µg/mL (≈ 2.11 µM); against Klebsiella aerogenes, 0.78 µg/mL (≈ 2.11 µM). Also, the MIC against Klebsiella pneumoniae was found to be 0.39 µg/mL (≈ 1.05 µM); with Pseudomonas aeruginosa [4], 1.56 µg/mL (≈ 4.21 µM); against Streptococcus pyogenes, 0.78 µg/mL (≈ 2.11 µM); in the experiment with Escherichia coli [5], 0.78 µg/mL (≈ 2.11 µM); with Staphylococcus aureus [6], 0.1 µg/mL (≈ 0.27 µM).
As to `CN1CCN(c2cc3c(cc2F)c(=O)c(C(=O)O)cn3-c2ccc(F)cc2F)CC1`, the minimal inhibitory concentration (MIC) in [1] worked out at 0.39 µg/mL (≈ 0.934 µM); against Staphylococcus aureus [2] it was 0.1 µg/mL (≈ 0.24 µM); against Acinetobacter it was 0.1 µg/mL (≈ 0.24 µM); in the experiment with Pseudomonas aeruginosa [3], 1.56 µg/mL (≈ 3.74 µM); in the experiment on Enterococcus faecium, 0.78 µg/mL (≈ 1.87 µM); against Klebsiella aerogenes, 0.39 µg/mL (≈ 0.934 µM). Further, the MIC in the experiment on Klebsiella pneumoniae was found to be 0.1 µg/mL (≈ 0.24 µM); against Pseudomonas aeruginosa [4], 1.56 µg/mL (≈ 3.74 µM); with Streptococcus pyogenes, 0.78 µg/mL (≈ 1.87 µM); in the experiment on Escherichia coli [5], 0.2 µg/mL (≈ 0.479 µM); with Staphylococcus aureus [6], 0.1 µg/mL (≈ 0.24 µM).
With `Cc1cccc(C)c1-n1cc(C(=O)O)c(=O)c2cc(F)c(N3CCN(C)CC3)cc21`, the MIC (in experiment [1]; against Staphylococcus aureus [2]; against Acinetobacter; in the experiment with Pseudomonas aeruginosa [3]; in the experiment with Enterococcus faecium; with Klebsiella aerogenes) was > 100 µg/mL throughout. The MIC against Klebsiella pneumoniae, against Pseudomonas aeruginosa [4], against Streptococcus pyogenes, in the experiment with Escherichia coli [5] and against Staphylococcus aureus [6] was > 100 µg/mL each time.
`O=C1CN(c2cc3c(cc2F)c(=O)c(C(=O)O)cn3-c2ccc(F)cc2)CCN1`: the MIC in [1] was found to be 0.78 µg/mL (≈ 1.95 µM); in the experiment on Staphylococcus aureus [2], 0.39 µg/mL (≈ 0.977 µM); in the experiment with Acinetobacter it was 12.5 µg/mL (≈ 31.3 µM); against Pseudomonas aeruginosa [3] it was 6.2 µg/mL (≈ 15.5 µM); with Enterococcus faecium, 1.56 µg/mL (≈ 3.91 µM); against Klebsiella aerogenes, 1.56 µg/mL (≈ 3.91 µM). Besides, the MIC in the experiment with Klebsiella pneumoniae was determined as 0.39 µg/mL (≈ 0.977 µM); in the experiment with Pseudomonas aeruginosa [4] it was 3.1 µg/mL (≈ 7.76 µM); against Streptococcus pyogenes it was 0.78 µg/mL (≈ 1.95 µM); in the experiment with Escherichia coli [5], 0.39 µg/mL (≈ 0.977 µM); in the experiment with Staphylococcus aureus [6], 0.2 µg/mL (≈ 0.501 µM).
Take `CN1CCN(c2cc3c(cc2F)c(=O)c(C(=O)O)cn3-c2cccc(F)c2)CC1`: the minimum inhibitory concentration (MIC) is 12.5 µg/mL (≈ 31.3 µM) in [1]; 12.5 µg/mL (≈ 31.3 µM) in the experiment with Staphylococcus aureus [2]; 50 µg/mL (≈ 125 µM) against Acinetobacter; 50 µg/mL (≈ 125 µM) in the experiment with Pseudomonas aeruginosa [3]; 50 µg/mL (≈ 125 µM) in the experiment with Enterococcus faecium; 6.2 µg/mL (≈ 15.5 µM) against Klebsiella aerogenes. The MIC in the experiment with Klebsiella pneumoniae is 3.1 µg/mL (≈ 7.76 µM); with Pseudomonas aeruginosa [4], 50 µg/mL (≈ 125 µM); against Streptococcus pyogenes it was 25 µg/mL (≈ 62.6 µM); in the experiment with Escherichia coli [5], 6.2 µg/mL (≈ 15.5 µM); in the experiment on Staphylococcus aureus [6], 12.5 µg/mL (≈ 31.3 µM).
For `CC(=O)NC1CCN(c2cc3c(cc2F)c(=O)c(C(=O)O)cn3-c2ccc(F)cc2)C1` (stereo unspecified), the MIC is 0.39 µg/mL (≈ 0.912 µM) in experiment [1]; 0.39 µg/mL (≈ 0.912 µM) in the experiment with Staphylococcus aureus [2]; 3.1 µg/mL (≈ 7.25 µM) against Acinetobacter; 6.2 µg/mL (≈ 14.5 µM) against Pseudomonas aeruginosa [3]; 1.56 µg/mL (≈ 3.65 µM) in the experiment on Enterococcus faecium; 1.56 µg/mL (≈ 3.65 µM) in the experiment on Klebsiella aerogenes. Also, the MIC in the experiment with Klebsiella pneumoniae came to 0.78 µg/mL (≈ 1.82 µM); with Pseudomonas aeruginosa [4], 6.2 µg/mL (≈ 14.5 µM); in the experiment with Streptococcus pyogenes, 0.78 µg/mL (≈ 1.82 µM); with Escherichia coli [5], 0.78 µg/mL (≈ 1.82 µM); in the experiment on Staphylococcus aureus [6] it was 0.1 µg/mL (≈ 0.234 µM).
`CN1CCN(c2cc3c(cc2F)c(=O)c(C(=O)O)cn3-c2ccc(F)cc2)CC1` [DIFLOXACIN]: the minimum inhibitory concentration (MIC) was 0.39 µg/mL (≈ 0.976 µM) in experiment [1]; 0.2 µg/mL (≈ 0.501 µM) against Staphylococcus aureus [2]; 0.2 µg/mL (≈ 0.501 µM) against Escherichia coli [9]; 0.2 µg/mL (≈ 0.501 µM) in the experiment on Acinetobacter; 1.56 µg/mL (≈ 3.91 µM) against Pseudomonas aeruginosa [3]; 1.56 µg/mL (≈ 3.91 µM) in the experiment with Enterococcus faecium. The minimum inhibitory concentration (MIC) was 0.78 µg/mL (≈ 1.95 µM) with Klebsiella aerogenes; 0.1 µg/mL (≈ 0.25 µM) with Klebsiella pneumoniae; 1.56 µg/mL (≈ 3.91 µM) with Pseudomonas aeruginosa [4]; 1.56 µg/mL (≈ 3.91 µM) against Streptococcus pyogenes; 0.2 µg/mL (≈ 0.501 µM) with Escherichia coli [5]; 0.2 µg/mL (≈ 0.501 µM) with Staphylococcus aureus [6]. Moreover, the ED50 is 3.1 mg/kg in the experiment with Mus musculus [7] and 1.6 mg/kg in the experiment on Mus musculus [8].
Regarding `CN(C)C1CCN(c2cc3c(cc2F)c(=O)c(C(=O)O)cn3-c2ccc(F)cc2)CC1`, the MIC in experiment [1] is 0.78 µg/mL (≈ 1.82 µM); in the experiment with Staphylococcus aureus [2] it was 0.39 µg/mL (≈ 0.912 µM); in the experiment with Acinetobacter, 0.78 µg/mL (≈ 1.82 µM); in the experiment on Pseudomonas aeruginosa [3], 3.1 µg/mL (≈ 7.25 µM); in the experiment on Enterococcus faecium it was 3.1 µg/mL (≈ 7.25 µM); in the experiment with Klebsiella aerogenes, 0.78 µg/mL (≈ 1.82 µM). Besides, the minimal inhibitory concentration (MIC) with Klebsiella pneumoniae was 0.39 µg/mL (≈ 0.912 µM); in the experiment on Pseudomonas aeruginosa [4], 3.1 µg/mL (≈ 7.25 µM); with Streptococcus pyogenes it was 1.56 µg/mL (≈ 3.65 µM); in the experiment on Escherichia coli [5], 0.39 µg/mL (≈ 0.912 µM); in the experiment with Staphylococcus aureus [6], 0.39 µg/mL (≈ 0.912 µM).

One may read the MIC as the lowest concentration that inhibits growth of the organism. For orientation: ED50 means the midpoint of the dose-response relation. Low readings indicate greater potency, high ones weaker potency.

The values above are taken from ChEMBL document CHEMBL1122831, “Synthesis and structure-activity relationships of novel arylfluoroquinolone antibacterial agents” (1985).
